The list is not random: actives were taken first. Their share in the collection is about 1.4%.
Fh CTSL1 inh = blocks F. hepatica cathepsin L1 in PFM18AAP counter-screen; recombinant F. hepatica cathepsin L1, Z-Leu-Arg-MCA fluorescence; AID 1906; actives 0.49% (n = 300,000); inhibition, % at 5.96 µM;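 active = inhibition above the mean of all tested compounds plus 3 SD, set per screening campaign, cut at about 17% in these data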;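 also: 0% = plate median of test compound wells and 100% = 1 µM Z-Phe-Ala-diazomethylketone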
UBC9 SUMO inh = blocks human SUMOylation mediated by UBC9; P63279; HTRF SUMOylation assay, SAE1/SAE2 + UBC9, in vitro; inhibition, % at 35 µM; actives 0.36% (n = 290,000); AID 2006; in the data active = inhibition above about 50%, passing the limit was not always enough
UCH37 inh = human UCH37 deubiquitinating enzyme inhibition. purified proteasome/UCH37, Ub-AMC cleavage fluorescence. inhibition, % (concentration not given with the values). actives 0.33% (n = 330,000);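 active = mean inhibition over replicate wells above about 20%, limit read from the data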;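 also: 0% = compound-free wells with enzyme and 100% = wells lacking proteasome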
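Assay system: Proteasome-bound UCH37. Buffer or medium: pH 7.4 Tris-HCl (50 mM) with ovalbumin, ATP-MgCl2, DTT. Incubation: 30 min preincubation with enzyme, 25 min cleavage at room temperature. Measured by: fluorescence, ex 355 nm, em 460 nm. Read-out basis: percent inhibition. Control set: wells without proteasome as full block, compound-free enzyme plus substrate as uninhibited.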
Neddylation inh = cullin neddylation inhibition; P61081+Q13564; TR-FRET cullin neddylation, biochemical; inhibition, % at 25 µM; actives 0.58% (n = 360,000); AID 651699; in the data active = inhibition above about 36%
Target sequence (P61081 whole entry, looked up): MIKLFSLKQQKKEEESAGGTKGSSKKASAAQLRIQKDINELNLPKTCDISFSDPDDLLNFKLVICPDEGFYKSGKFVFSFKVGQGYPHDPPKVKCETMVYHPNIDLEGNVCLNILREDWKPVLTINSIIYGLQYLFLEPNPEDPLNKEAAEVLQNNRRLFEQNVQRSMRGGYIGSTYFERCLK
Target sequence (Q13564 whole entry, looked up): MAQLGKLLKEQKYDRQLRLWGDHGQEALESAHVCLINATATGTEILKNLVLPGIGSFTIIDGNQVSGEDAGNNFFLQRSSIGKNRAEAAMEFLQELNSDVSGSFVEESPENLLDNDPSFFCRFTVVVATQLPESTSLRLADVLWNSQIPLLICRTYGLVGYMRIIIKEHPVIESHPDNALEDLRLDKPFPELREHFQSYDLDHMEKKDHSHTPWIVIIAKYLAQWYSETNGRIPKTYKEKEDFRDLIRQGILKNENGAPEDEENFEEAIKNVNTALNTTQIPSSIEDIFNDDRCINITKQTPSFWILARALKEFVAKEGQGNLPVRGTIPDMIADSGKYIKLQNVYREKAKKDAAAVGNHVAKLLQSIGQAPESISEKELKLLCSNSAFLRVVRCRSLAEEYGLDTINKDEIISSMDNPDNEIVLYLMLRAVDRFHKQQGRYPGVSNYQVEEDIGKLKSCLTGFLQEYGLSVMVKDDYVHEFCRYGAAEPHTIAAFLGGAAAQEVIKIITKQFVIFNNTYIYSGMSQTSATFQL
Neddyl conf = confirmation of human cullin neddylation inhibitors. shares compounds with Neddylation inh. TR-FRET cullin neddylation biochemical assay. calls only at 25 µM. actives 13% (n = 1,800). AID 652217; in the data active = inhibition above about 40%;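 also: neddylation substrate is the cullin 1 ring ligase complex with SKP2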
* marks the source's active call; other numbers are inactive results; i = inactive; · = no result given; + = active, no number.

SMILES	Fh CTSL1 inh	UBC9 SUMO inh	UCH37 inh	Neddylation inh	Neddyl conf
CC(=NNC(=O)c1cc(Br)ccc1O)C(=NO)C(=O)Nc1ccccc1	·	·	6	·	·
C/C(=N\NC(=O)c1ccc(CSc2cccc3cccnc23)cc1)C1CCCCC1	-6	15	·	43*	i
CCN(CC)c1ccc(S(=O)(=O)N2CCOCC2)cc1NC(=O)COC(=O)/C=C/c1ccc(O)c(OC)c1	·	·	-6	32*	i
CC(CCc1ccco1)=NNC(=O)CNc1cccc2ccccc12	·	·	-66	·	·
COc1cc(/C=C/C(=O)Nc2ccc(N3CCCCC3)c(S(=O)(=O)Nc3ccccc3Cl)c2)cc(OC)c1OC	2	6	-13	42*	i
CCCCC(CCCC)=NN=Cc1c(O)n(CC)c2cc(C3=NNC(=O)CC3)ccc12	·	·	-6	·	·
Nc1nonc1-n1nnc(C(=O)NN=Cc2ccc(F)cc2)c1-c1ccc2c(c1)OCO2	·	·	2	·	·
CCCc1cc(-n2cnc3ccccc32)n2c(nc3ccccc32)c1C#N	1	32	-21	42*	i
COc1ccc2nc(N3CCCCC3)c(/C=C3\SC(=S)NC3=O)cc2c1	7	49	7	-25	·
COC(=O)c1cc(OC)c(OC)cc1NCC(=O)Nc1ccc(C)cc1	4	-6	-29	47*	·
Cc1nc2ccc(-c3nc4ccccc4[nH]3)cc2[nH]1	-2	0	·	47*	i
COc1cc(-c2cc3nc(C)c(C)c(=O)n3[nH]2)cc(OC)c1OC	0	16	-1	42*	i
O=C(c1ncn(Cc2ccccc2)c1C(=O)N1CCN(c2ccccc2)CC1)N1CCN(c2ccccc2)CC1	·	·	1	1	·
CN1CCN(C(=O)c2cc3nc(-c4ccccc4)cc(C(F)(F)F)n3n2)CC1	1	17	-6	17	·
COc1ccc(C)cc1N(C(=O)c1snc(C(N)=O)c1N)C(C(=O)NC1CCCCC1)c1ccc(C)o1 (stereo not given)	·	-5	-32	44*	·
O=C(CN1c2cccc3cccc(c23)S1(=O)=O)N1CCCCC1	·	·	-100	42*	+
Cc1ccc(-c2nnc(Nc3ccc(CC(N)=O)cc3)c3ccccc23)cc1	2	5	-4	45*	i
O=C(CSc1cc(Cl)ccc1Cl)NCC(=O)Nc1ccc(F)c(F)c1F	18*	-7	·	2	·
CCCc1c(C(=O)N/N=C/c2ccc3c(c2)OCO3)nnn1-c1nonc1N	·	·	·	42*	i
CCN(CC)S(=O)(=O)c1cccc(-c2nn(-c3ccccc3)cc2/C=C(\C#N)C(=O)NCc2ccco2)c1	-5	21	-38	39*	i
COC(=O)c1ccc(-c2ccc(/C=N/NC(=O)Cc3nnc(N)s3)o2)cc1	5	11	·	51*	i
COC1=C(Nc2ccc(OC)cc2)C(=O)c2ccccc2C1=O	-4	34	6	-44	·
Nc1c(Cl)cc(Cl)cc1C(=O)OCC(=O)N1CCCC1	0	-7	i	·	·
COc1ccc(-c2[nH]c(-c3cccc(OC)c3)nc2SCC(=O)NCc2ccco2)cc1	4	-8	-10	42*	i
OC[C@@H]1CCCN1Cc1cn(-c2ccccc2)nc1-c1ccc2c(c1)OCO2	3	-9	0	40*	i
SMILES	Fh CTSL1 inh	UBC9 SUMO inh	UCH37 inh	Neddylation inh	Neddyl conf
O=C1c2ccc(-c3ccc4c(c3)C(=O)N(CCCO)C4=O)cc2C(=O)N1CCCO	1	8	-208	54*	i
CCn1nc(NC(=O)C(C)C)c2cc3ccc(C)cc3nc21	-2	11	·	39*	i
COc1ccc(S(=O)(=O)Nc2nc3ccccc3nc2Nc2cccc(C(=O)O)c2)cc1	8	4	9	42*	i
Cn1nc(/C=C/c2ccccc2)ccc1=O	5	27	-99	50*	i
CCCOc1ccc(C=c2sc3ncnn3c2=O)cc1	·	·	-1	·	·
Cc1ccc(CN=c2c([N+](=O)[O-])nn(-c3ccc(Cl)cc3)n2O)cc1	1	-4	2	-52	·
COc1ccccc1/C=C/C(=O)NCC(=O)NN=C(C)c1ccc(Cl)cc1	·	·	-13	·	·
CC(/C=C/c1ccccc1)=NNC(N)=S	·	·	12	·	·
c1ccc(C2=NOC(c3nnc(-c4ccccc4)o3)C2)cc1 (stereo not given)	0	·	33*	1	·
C=CCn1c(NC(=O)c2ccccc2Cl)c(C#N)c2nc3ccccc3nc21	-9	·	-76	·	·
CCOc1ccc2oc(C(=O)OCC(=O)N3CCCC(C)C3)c(C)c2c1 (stereo not given)	·	·	-59	60*	·
Nc1ncnc2c1ncn2[C@@H]1O[C@H](COP(=O)(O)OP(=O)(O)OP(=O)(O)O)[C@@H](O)[C@H]1O	0	·	1	80*	·
CCOC(=O)c1nsnc1NCCSC(=N)N	-1	-4	-111	40*	i
Cc1ccc(C=NNc2ccc(C(=O)O)cc2)o1	·	·	15	·	·
O=C(O)c1ccc(/C=N/NC(=O)c2ccc(CN3c4cccc5cccc(c45)S3(=O)=O)cc2)cc1	-1	·	·	51*	+
O=C(O)c1ccc(NN=Cc2cn(Cc3ccc(F)cc3)c3ccccc23)cc1	·	·	-74	·	·
Cc1cccc(OCC(=O)NN=Cc2sc(=O)n(Cc3cccc(C(=O)O)c3)c2Cl)c1	·	·	9	·	·
COc1cc(NC(=O)CSc2nc3ccccc3n2-c2ccccc2)c(C)cc1[N+](=O)[O-]	5	-16	7	43*	i
COc1ccc(C=Nn2cnnc2SCc2ccc(OC)cc2)cc1	·	·	1	·	·
O=C1C(Cl)=C(NS(=O)(=O)c2ccc([N+](=O)[O-])cc2)C(=O)c2ccccc21	0	22	24*	-30	·
COC(=O)c1c(C(=O)OC)c2cc(C(=O)c3ccccc3)ccn2c1Cl	4	-4	-41	48*	i
CCN(CC)c1ccc2cc(C(N)=O)c(=N)oc2c1	2	11	-49	-14	·
CCOC(=O)c1cnn2c(N)c(C#N)cnc12	-2	17	-14	39*	i
CCC(=O)n1nc(-c2ccc(OC)cc2)nc1N	8	0	-1	7	·
Cc1nc(S/C(=C/c2ccc(-c3ccc(C(=O)O)cc3)o2)C(=O)O)n[nH]1	9	22	·	-6	·
SMILES	Fh CTSL1 inh	UBC9 SUMO inh	UCH37 inh	Neddylation inh	Neddyl conf
CC(=NNC(=O)C(C)n1nc(C)c([N+](=O)[O-])c1C)c1ccccc1O (stereo not given)	·	·	0	·	·
COc1ccccc1/C=C/C=c1sc2nc(=O)c(Cc3ccccc3)nn2c1=O	·	·	5	·	·
Cc1ccc(C=NNC(=O)COc2ccccc2-c2ccccc2)cc1	·	·	0	·	·
C=C(C)Cn1c(SCC(=O)NN=Cc2ccccc2)nc2ccccc2c1=O	·	·	3	·	·
Cc1nc(Nc2ccc(S(N)(=O)=O)cc2)sc1C(=O)Nc1ccccc1	2	-1	21*	-273	·
Cc1nn(-c2ccccc2)c(N2CCCC2)c1C=NNC(=O)c1cc2ccccc2cc1O	·	·	-6	·	·
